The source of these data is ChEMBL document CHEMBL1275530, “Aspergillus fumigatus forms biofilms with reduced antifungal drug susceptibility on bronchial epithelial cells” (2008).

Converted amounts (≈) assume the structure as drawn. *1 amine or outer side, *2 acyl side, *3 side chain or, on linkers, in order; H or OH if unused. Where a SMILES comes first, the peptide text is derived from it. Bridges are numbered along the chain shown (N, C = ends). [ ]: non-standard residue; d: D form. The star is where a group is joined. hTyr(3S-OH,4S-OH,3'-OSO3H) = N[C@H](C(=O)O)[C@H](O)[C@@H](O)c1ccc(O)c(OS(=O)(=O)O)c1; Orn(4R-OH,5R-OH) = O=C([C@H](C[C@@H](O)[C@@H](O)N[*:3])N[*:1])[*:2]; Pro(3S-OH,4S-Me) = C[C@H]1CN[C@H](C(=O)O)[C@H]1O; X1 = CCCCCOc1ccc(-c2cc(-c3ccc(C(=O)*)cc3)no2)cc1; Gln(3R-OH) = NC(=O)C[C@@H](O)[C@H](N)C(=O)O; Hyp = O=C(O)[C@@H]1C[C@@H](O)CN1

Holding throughout (format): functional
Assay [1] deals with Aspergillus fumigatus. The assay is described as follows: Antifungal activity against Aspergillus fumigatus ATCC 9197 grown as biofilm on 16HBE cell after 24 to 48 hrs by XTT assay. The procedure, abridged: (§1)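 Biofilm grown in PS 96-well plates on confluent 16HBE14o− (1) or CFBE41o− (2) cells on fibronectin/collagen coating. Conidia (10^6/ml) in MEM plus 10% FCS adhered 2 h at 37°C, 5% CO2. Drugs were added after 24–48 h of biofilm growth and incubated another 24 h and 48 h. Sessile MIC was read by XTT as 50% (MIC-2) or 90% (MIC-1) inhibition of metabolic activity versus drug-free control. CFU were also plated. Three repeats.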
A general note: Tetrazolium assays rely on reduction of a dye to a coloured formazan, in cell work by metabolically active cells.

Assay [2] has as its system Aspergillus fumigatus. The assay is described as follows: Antifungal activity against Aspergillus fumigatus ATCC 9197 grown as planktonic cell on 16HBE cell after 48 hrs by broth microdilution method. The conditions noted are these: ATCC 9197, 48 h. The method, boiled down: (§2)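 CLSI M38-A broth microdilution on planktonic conidia, with drugs added at once and end points read at 24 h and 48 h. Ranges in μg/ml: AMB 0.06 to 32; liposomal AMB, voriconazole, posaconazole, itraconazole, caspofungin and micafungin 0.03 to 16. Inoculum was the same as in the XTT assay. Three repeats.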
(In general: Dilution methods test growth across graded concentrations, often in twofold steps.)

Assay [3] relates to Aspergillus fumigatus. The assay is described as follows: Antifungal activity against Aspergillus fumigatus ATCC 9197 grown as biofilm on CFBE41o cell after 24 to 48 hrs by XTT assay. The method, boiled down: as §1
Assay [4] deals with Aspergillus fumigatus. In words: Antifungal activity against Aspergillus fumigatus ATCC 9197 grown as planktonic cell on CFBE41o cell after 48 hrs by broth microdilution method. The conditions noted are these: ATCC 9197, 48 h. The procedure, abridged: as §2
Assay [5] has as its system Aspergillus fumigatus. The assay is described as follows: Antifungal activity against Aspergillus fumigatus ATCC 9197 grown as biofilm on polystyrene after 24 to 48 hrs by XTT assay. The procedure, abridged: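 Biofilm was formed on polystyrene without epithelial cells, starting from 10^6 conidia/ml in MEM plus 10% FCS. Drugs were added after 24–48 h of biofilm growth. After a further 24 h and 48 h, XTT reduction gave MICs at 50% and 90% inhibition of metabolic activity relative to a drug-free control.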

In assay [6] the test system is Aspergillus fumigatus. The assay is described as follows: Antifungal activity against Aspergillus fumigatus ATCC 9197 grown as planktonic cell on polystyrene after 48 hrs by broth microdilution method. The conditions noted are these: ATCC 9197, 48 h. The procedure, abridged:
as §2

`CCCCCOc1ccc(-c2cc(-c3ccc(C(=O)N[C@H]4C[C@@H](O)[C@@H](O)NC(=O)[C@@H]5[C@@H](O)[C@@H](C)CN5C(=O)[C@H]([C@H](O)CC(N)=O)NC(=O)[C@H]([C@H](O)[C@@H](O)c5ccc(O)c(OS(=O)(=O)O)c5)NC(=O)[C@@H]5C[C@@H](O)CN5C(=O)[C@H]([C@@H](C)O)NC4=O)cc3)no2)cc1` [MICAFUNGIN] (X1-[Orn(4R-OH,5R-OH)]T[Hyp][hTyr(3S-OH,4S-OH,3'-OSO3H)][Gln(3R-OH)][Pro(3S-OH,4S-Me)]; lactam 1-C): the MIC50 was more than 8 µg/mL in assay [1], 0.5 µg/mL (≈ 0.394 µM) in assay [2], more than 8 µg/mL in assay [3] and 0.5 µg/mL (≈ 0.394 µM) in assay [4]. Besides, the MIC90 in assay [1] was more than 8 µg/mL; in assay [2] it was 1 µg/mL (≈ 0.787 µM); in assay [3] it was more than 8 µg/mL; in assay [4], 1 µg/mL (≈ 0.787 µM).

Consider `CCC(C)n1ncn(-c2ccc(N3CCN(c4ccc(OCC5COC(Cn6cncn6)(c6ccc(Cl)cc6Cl)O5)cc4)CC3)cc2)c1=O` (stereo unspecified) [ITRACONAZOLE], for which the MIC50 in assay [1] amounted to 1 µg/mL (≈ 1.42 µM); in assay [2], 0.125 µg/mL (≈ 0.177 µM); in assay [3], 1 µg/mL (≈ 1.42 µM); in assay [4], 0.125 µg/mL (≈ 0.177 µM); in assay [5], 2 µg/mL (≈ 2.83 µM); in assay [6], 0.5 µg/mL (≈ 0.709 µM). The MIC90 came out at 1 µg/mL (≈ 1.42 µM) in assay [1]; 0.25 µg/mL (≈ 0.354 µM) in assay [2]; 2 µg/mL (≈ 2.83 µM) in assay [3]; 0.25 µg/mL (≈ 0.354 µM) in assay [4]; 4 µg/mL (≈ 5.67 µM) in assay [5]; 1 µg/mL (≈ 1.42 µM) in assay [6].

`CC[C@H](C)C[C@H](C)CCCCCCCCC(=O)N[C@H]1C[C@@H](O)[C@@H](NCCN)NC(=O)[C@@H]2[C@@H](O)CCN2C(=O)[C@H]([C@H](O)CCN)NC(=O)[C@H]([C@H](O)[C@@H](O)c2ccc(O)cc2)NC(=O)[C@@H]2C[C@@H](O)CN2C(=O)[C@H]([C@@H](C)O)NC1=O` [CASPOFUNGIN]: the MIC50 in assay [1] was more than 8 µg/mL; in assay [2], 0.5 µg/mL (≈ 0.457 µM); in assay [3], more than 8 µg/mL; in assay [4], 0.5 µg/mL (≈ 0.457 µM). Also, the MIC90 in assay [1] is more than 8 µg/mL; in assay [2], 1 µg/mL (≈ 0.915 µM); in assay [3], more than 8 µg/mL; in assay [4], 1 µg/mL (≈ 0.915 µM).

As for `CC[C@@H]([C@H](C)O)n1ncn(-c2ccc(N3CCN(c4ccc(OC[C@@H]5CO[C@@](Cn6cncn6)(c6ccc(F)cc6F)C5)cc4)CC3)cc2)c1=O` [POSACONAZOLE], the MIC50 in assay [1] came to 1 µg/mL (≈ 1.43 µM); in assay [2], 0.125 µg/mL (≈ 0.178 µM); in assay [3], 1 µg/mL (≈ 1.43 µM); in assay [4] it was 0.125 µg/mL (≈ 0.178 µM). The MIC90 worked out at 1 µg/mL (≈ 1.43 µM) in assay [1], 0.125 µg/mL (≈ 0.178 µM) in assay [2], 2 µg/mL (≈ 2.85 µM) in assay [3] and 0.125 µg/mL (≈ 0.178 µM) in assay [4].

Take `C[C@@H](c1ncncc1F)[C@](O)(Cn1cncn1)c1ccc(F)cc1F` [VORICONAZOLE]: the MIC50 amounted to 1 µg/mL (≈ 2.86 µM) in assay [1], 0.125 µg/mL (≈ 0.358 µM) in assay [2], 1 µg/mL (≈ 2.86 µM) in assay [3] and 0.125 µg/mL (≈ 0.358 µM) in assay [4]. The MIC90 was 1 µg/mL (≈ 2.86 µM) in assay [1], 0.125 µg/mL (≈ 0.358 µM) in assay [2], 2 µg/mL (≈ 5.73 µM) in assay [3] and 0.125 µg/mL (≈ 0.358 µM) in assay [4].

On to `C[C@@H]1[C@H](O)[C@@H](C)/C=C/C=C/C=C/C=C/C=C/C=C/C=C/[C@H](O[C@@H]2O[C@H](C)[C@@H](O)[C@H](N)[C@@H]2O)C[C@@H]2O[C@](O)(C[C@@H](O)C[C@@H](O)[C@H](O)CC[C@@H](O)C[C@@H](O)CC(=O)O[C@H]1C)C[C@H](O)[C@H]2C(=O)O` [AMPHOTERICIN B], for which the MIC50 was determined as 2 µg/mL (≈ 2.16 µM) in assay [1]; 0.5 µg/mL (≈ 0.541 µM) in assay [2]; 4 µg/mL (≈ 4.33 µM) in assay [3]; 0.5 µg/mL (≈ 0.541 µM) in assay [4]; 8 µg/mL (≈ 8.66 µM) in assay [5]; 1 µg/mL (≈ 1.08 µM) in assay [6]. In addition, the MIC90 in assay [1] is 4 µg/mL (≈ 4.33 µM); in assay [2] it was 1 µg/mL (≈ 1.08 µM); in assay [3], 8 µg/mL (≈ 8.66 µM); in assay [4], 1 µg/mL (≈ 1.08 µM); in assay [5], 16 µg/mL (≈ 17.3 µM); in assay [6] it was 1 µg/mL (≈ 1.08 µM).
